Results on one compound are retold here after ChEMBL document CHEMBL3632468, “Discovery and optimisation studies of antimalarial phenotypic hits” (Eur J Med Chem, 2015).

One data set relates to Liver. In words: Intrinsic clearance in mouse liver microsomes assessed as compound metabolized at 1 uM pre-incubated at 37 degC before addition of NADPH-generating system by LC/MS method. In kind it is ADME.
The subject of data set [1] is Liver microsome. Put plainly: Drug metabolism in human liver microsomes at 1 uM by LC/MS method. It is filed as ADME.
Data set [2] has as its system Plasmodium berghei. In words: Antimalarial activity against Plasmodium berghei ANKA expressing GFP infected in NMRI mouse assessed as increase in mouse survival at 50 mg/kg, ip qd administered as single dose on day 0 to 4 of exposure measured on day 5 post exposure by FACS method (reference value: 7 days). It is filed as functional. The method, boiled down: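 P. berghei ANKA GFP infection in mice, dosed intraperitoneally at 50 mg/kg/day × 4. An untreated control group and a chloroquine 10 mg/kg ip reference group were included. Read-outs were % reduction in parasitaemia and mean survival in days.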

The test system of data set [3] is Liver microsome. In words: Intrinsic clearance in human liver microsomes assessed as compound metabolized at 1 uM pre-incubated at 37 degC before addition of NADPH-generating system by LC/MS method. In kind it is ADME.
A short description of data set [4]: Solubility in phosphate buffer at pH 6.5 by nephelometry. It is filed as physicochemical.
The subject of data set [5] is Plasmodium berghei. In words: Antimalarial activity against Plasmodium berghei ANKA expressing GFP infected in NMRI mouse assessed as inhibition of parasitemia at 50 mg/kg, ip qd administered as single dose on day 0 to 4 of exposure measured on day 5 post exposure by FACS method relative to control. In kind it is functional. The method in brief: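 P. berghei ANKA GFP infection in mice; dosed intraperitoneally at 50 mg/kg/day × 4, with chloroquine 10 mg/kg ip as reference and untreated controls. Read-out was % reduction in parasitaemia relative to controls, with survival in days also recorded.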

Data set [6] in a line: Drug metabolism in mouse liver microsomes at 1 uM by LC/MS method. In kind it is ADME.

In brackets after ≈: the same amount, converted by molar mass.

Take `Cc1cc(/C=C2\S/C(=N\c3ccccc3)N(C3CCCCC3)C2=O)c(C)n1-c1ccc(F)cc1`: the CLH is 55 µL/min/mg in the data set on Liver and 360 µL/min/mg in the data set on Liver microsome [3]. In addition, the Drug metabolism entry (in the data set on Liver microsome [1]; in data set [6]) was “metabolite_notdetected” throughout. Moreover, the Survival with Plasmodium berghei [2] was 6 days. In data set [4], this compound gave a kinetic solubility of 0.8 µg/mL (≈ 1.69 µM). Also, in the data set with Plasmodium berghei [5], the inhibition in vivo at 50 mg/kg came out at 12%.
